Compound activity as filed in PubChem.
Only some compounds are listed: those with a hit (about 1.8% of all), similar ones and a draw of the others.
NPY2 pot ag: human NPY-Y2 potentiation or agonism, primary screen. cells expressing NPY-Y2, potentiator/agonist read-out. activation, % at 3.6 µM. hit rate 0.45% among 220,000. AID 1359; in the data active means activation above about 27%;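 further: cells stimulated with NPY near EC25 plus isoproterenol at EC100; 0% = vehicle plus submaximal agonist and 100% = vehicle plus saturating agonist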
Target sequence (P49146 whole entry, looked up): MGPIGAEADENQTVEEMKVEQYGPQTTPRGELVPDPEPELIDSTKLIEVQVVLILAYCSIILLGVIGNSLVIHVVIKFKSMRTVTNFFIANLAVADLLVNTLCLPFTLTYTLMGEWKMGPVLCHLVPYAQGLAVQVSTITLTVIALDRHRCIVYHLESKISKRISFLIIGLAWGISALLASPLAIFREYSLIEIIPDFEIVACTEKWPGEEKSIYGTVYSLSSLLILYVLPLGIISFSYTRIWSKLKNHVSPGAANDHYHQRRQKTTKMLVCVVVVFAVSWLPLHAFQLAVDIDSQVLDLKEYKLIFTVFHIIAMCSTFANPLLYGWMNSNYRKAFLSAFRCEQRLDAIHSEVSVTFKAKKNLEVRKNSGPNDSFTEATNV
NPY-Y1 antag: antagonists of human neuropeptide Y receptor Y1; P25929; HEK293-CNG Y1 cells, membrane potential fluorescence; NPY at EC95, then isoproterenol; AID 1040; hit rate 1% among 200,000; inhibition, % at 3.6 µM;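 active means inhibition above the campaign mean inhibition of all tested compounds plus 3 SD, cut at about 20% in these data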;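 further: 0% = DMSO wells given NPY plus isoproterenol and 100% = isoproterenol alone without NPY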
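Test system – HEK293 Y1/CNG channel cell line · Also added – NPY agonist 25 nM, then isoproterenol 1 µM plus Ro 20-1724 25 µM · Compound dosing – one concentration, 3.6 µM, in 0.4% DMSO · Schedule – compound incubation 1 h at room temperature, readout 45 min post-stimulation · Technique – fluorescence, membrane potential probe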
NPY1 pot ag: potentiators or agonists of human neuropeptide Y receptor Y1; activation, % at 3.6 µM; NPY-Y1 expressing cells, potentiator/agonist activation; AID 1304; hit rate 0.37% among 220,000; P25929; in the data active means activation above about 33%, passing the limit was not always enough;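 further: cells stimulated with NPY at EC10 then isoproterenol at EC100; 0% = low agonist plus stimulus and 100% = saturating agonist plus stimulus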
NPY Y2 blocker: antagonists of human neuropeptide Y receptor Y2; P49146; NPY-Y2 expressing cells, antagonist mode; inhibition, % at 2.7 µM; hit rate 0.99% among 140,000; AID 793; in the data active means inhibition above about 17%;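 further: 0% = vehicle with agonist challenge and 100% = reference antagonist with challenge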
NPY-Y2 confirm: confirmation of human NPY-Y2 receptor potentiators or agonists; shares compounds with NPY2 pot ag; cell-based NPY-Y2 potentiator/agonist assay; activation, % at 3.6 µM; hit rate 20% among 450; AID 1539; in the data active means activation above about 33%
NPY-Y1 potentiator: potentiates or activates NPY-Y1, counter-screen for NPY-Y2 hits; activation, % at 3.6 µM; hit rate 20% among 450; Y1 HEK293-CNG cells, membrane potential fluorescence; shares compounds with NPY2 pot ag; AID 1651; in the data active means activation above about 45%;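 further: cells stimulated with submaximal NPY then isoproterenol with phosphodiesterase inhibitor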
NPY-Y1 agonist 2: counter-screen for NPY-Y2 potentiators: agonists of human NPY-Y1 | shares compounds with NPY2 pot ag | HEK293 Y1-CNGC, membrane potential fluorescence, agonism | activation, % at 3.6 µM | hit rate 37% among 450;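 active means activation above the mean of DMSO-only control wells plus 3 SD, cut at about 18% in these data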;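 further: cells stimulated with 1 µM isoproterenol plus the PDE inhibitor Ro 20-1724; 0% = isoproterenol with DMSO and no NPY and 100% = 40 nM NPY; Y1 agonists lower the membrane potential dye signal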
CNGC inh: cyclic nucleotide gated channel inhibition as counter-screen | AID 1703 | HEK293-CNG parental, isoproterenol cAMP, membrane potential fluorescence | hit rate 32% among 450 | shares compounds with NPY2 pot ag | inhibition, % at 3.6 µM;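 active means inhibition above the control-well mean plus 3 SD of those wells, cut at about 22% in these data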;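 further: 0% = DMSO with isoproterenol and 100% = DMSO without isoproterenol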
Y2 agonist ctr: NPY-Y2 agonism, counter-screen for Y2 potentiators. shares compounds with NPY2 pot ag. HEK293 Y2/CNGC cells, membrane potential fluorescence, agonist mode. activation, % at 3.6 µM. hit rate 56% among 450. AID 1710;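 active means activation above the mean of solvent-only control wells plus 3 SD, cut at about 10% in these data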;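 further: cells stimulated by isoproterenol with no NPY added so direct agonism is tested; 0% = DMSO with isoproterenol alone and 100% = NPY at EC100 plus isoproterenol; agonism lowers probe fluorescence through less cAMP and CNG channel opening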
Starred values were filed as active, the others as inactive; nt = no result shown.

SMILES	NPY2 pot ag	NPY-Y1 antag	NPY1 pot ag	NPY Y2 blocker	NPY-Y2 confirm	NPY-Y1 potentiator	NPY-Y1 agonist 2	CNGC inh	Y2 agonist ctr
O=C(c1ccc(CNS(=O)(=O)c2ccccc2)cc1)N1CCN(Cc2ccccc2)CC1	27*	-7	32	2	-5	-9	-15	1	-1
Cc1cc(N2CCC(C)CC2)nc(-c2ccccc2O)n1	-20	nt	-1	nt	nt	nt	nt	nt	nt
O=C(COC(=O)CCc1nc2ccccc2s1)NC(=O)NCc1ccco1	1	2	-16	nt	nt	nt	nt	nt	nt
O=C(Nc1cccc(S(=O)(=O)Nc2ccc(Cl)cc2)c1)c1ccc(Cl)nc1	46*	6	1	-2	11	-16	-21	1	3
CN(C)CCCN(C(=O)/C=C/c1cccs1)c1nc2c(F)cccc2s1	36*	15	21	nt	66*	73*	55*	63*	65*
Cc1nn(C)c(C)c1CNC(=O)c1nn2c(c1Cl)NC(c1cccs1)CC2C(F)(F)F (stereo not given)	29*	-7	1	16	6	0	11	2	-3
Cc1nn(-c2ccc(F)cc2)c(C)c1/C=C/C(=O)N1CCNC(=O)C1	-21	0	-1	nt	nt	nt	nt	nt	nt
N#Cc1nc(-c2ccco2)oc1N1CCOCC1	-22	4	3	0	nt	nt	nt	nt	nt
CCOc1ccc(N=C(/C(C(=O)C(=O)N2CCOCC2)=C(/O)c2ccccc2)c2ccccc2)cc1	0	nt	16	nt	nt	nt	nt	nt	nt
COC(=O)c1ccc(OC(=O)c2ccc(OC)cc2)c(OC)c1	-2	2	-15	nt	nt	nt	nt	nt	nt
COC(=O)CSc1nc(-c2ccccc2)nc2ccc(F)cc12	2	4	-16	-1	nt	nt	nt	nt	nt
FC(F)(F)c1cccc(NC(=S)NNC(=S)Nc2cccc(C(F)(F)F)c2)c1	54*	nt	34	nt	32	40	46*	44*	33*
C=CCNC(=O)NC(=O)COC(=O)[C@H](C)NS(=O)(=O)c1c(C)c(C)cc(C)c1C	-17	nt	20	nt	nt	nt	nt	nt	nt
CC(C)(C)n1nnnc1C(c1cccc(C#N)c1)N1CCCc2ccccc21 (stereo not given)	27*	16	14	6	4	1	-1	7	10
O=C1C(Nc2ccccc2)=C/C(=N/S(=O)(=O)c2cccs2)c2ccccc21	48*	-4	18	-8	68*	74*	60*	53*	67*
Cc1cc(C)n2ncc(/C(N)=N/OC(=O)Nc3ccccc3)c2n1	-1	nt	6	nt	nt	nt	nt	nt	nt
CCCOc1ccc(/C=N/NC(=O)c2ccc(Cn3cc([N+](=O)[O-])cn3)o2)cc1	41*	-2	-31	-3	0	2	-12	5	-1
Cc1cc(C)cc(OCc2nc3ncc(Br)cc3[nH]2)c1	7	-1	10	4	nt	nt	nt	nt	nt
CCc1c(C)c(C#N)c2nc3ccccc3n2c1N(C)C	101*	7	-10	0	-14	-16	-29	-27	-16
NC(=O)Cn1c(S(=O)(=O)Cc2ccccc2)nc2ccccc21	8	3	-4	1	nt	nt	nt	nt	nt
CC(O)CN1C(=O)C(CC(=O)Nc2ccc(Cl)cc2)SC1=Nc1ccccc1 (stereo not given)	19	-5	11	-2	nt	nt	nt	nt	nt
N#C/C(=N/Nc1ccc([N+](=O)[O-])cc1)C(=N)N1CCCCC1	35*	-9	28	nt	32	45*	43*	28*	30*
Cc1cc2c(cc1C)N(C(=O)CSC1=NCCS1)C(C)(C)c1ssc(=S)c1-2	42*	-9	28	-5	23	29	24*	11	29*
